An excerpt weighted towards active compounds, which were near 1.6% of everything screened.
PPC-1+TRAIL kill: compounds killing PPC-1 cancer cells with TRAIL present, primary screen, TRAIL potentiator project, ATPLite luminescence, uHTS | cell killing (% activity), % at 4 µM or 5 µM | 0.41% of 220,000 active | PPC-1 cells + TRAIL, ATPLite viability luminescence | AID 1443, 2008;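 active means cell killing above 50% in the first pass at 4 µM, then a duplicate retest at 5 µM averaging 50% or more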;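 further: plate controls were cells with TRAIL plus DMSO for no effect and medium-only wells lacking cells for full effect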
Platelet DG rel: inhibitors of platelet dense granule secretion, primary screen, cell-based, MLPCN, human platelets. human platelet-rich plasma, SFLLRN dense granule ATP release, luminescence. inhibition, %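 (compounds screened at 7.5 µM in platelet-rich plasma)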. 0.22% of 300,000 active;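 active means mean replicate score, as percent of positive control, at or above 50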
FLuc stim CS: FLuc activators, initial screening, artefact control for FLuc-dependent activation tests, biochemical, ATPlite luminescence; ATPlite luciferase biochemical, 10 min; 0 = ATP-free wells, 1 = DMSO control; AID 1027, 2008; activation factor at 10 µM; Luciferin 4-monooxygenase (Photinus pyralis), P08659; 200,000 tested, under 10 active;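 active means luciferase activation factor, scaled between plate controls, of at least 2 with compound at 10 µM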
Target sequence (P08659 whole entry, looked up): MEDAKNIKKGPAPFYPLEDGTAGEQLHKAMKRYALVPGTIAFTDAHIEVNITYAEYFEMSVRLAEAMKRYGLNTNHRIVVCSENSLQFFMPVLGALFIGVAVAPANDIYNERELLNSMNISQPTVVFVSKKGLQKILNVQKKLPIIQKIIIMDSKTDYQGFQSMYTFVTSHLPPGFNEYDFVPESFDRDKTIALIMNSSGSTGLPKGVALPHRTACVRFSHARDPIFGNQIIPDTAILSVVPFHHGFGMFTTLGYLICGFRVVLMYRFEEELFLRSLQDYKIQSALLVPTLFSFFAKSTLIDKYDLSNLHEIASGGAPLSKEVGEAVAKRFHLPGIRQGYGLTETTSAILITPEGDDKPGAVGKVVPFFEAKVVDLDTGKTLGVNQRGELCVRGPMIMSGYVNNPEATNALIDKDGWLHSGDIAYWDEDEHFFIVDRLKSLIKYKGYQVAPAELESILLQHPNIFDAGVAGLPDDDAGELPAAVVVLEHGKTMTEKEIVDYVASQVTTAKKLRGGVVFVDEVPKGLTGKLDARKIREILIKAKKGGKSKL
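Material: Luciferase/luciferin reagent mix | Doses: Test compounds dosed from 2 mM stocks in 100% DMSO | Timing: 10 min incubation after luciferase reagent addition, room temperature | Measured by: Luminescence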
TRAIL sens C8: viability loss with TRAIL in NB7+C8 cells, primary screen, TRAIL sensitizer project, cell-based, ATPlite luminescence | inhibition (viability loss, TRAIL sensitization), % at 10 µM | 1% of 360,000 active | AID 624354, 2012;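 active means compounds causing at least 50% loss of cell viability in the single-dose screen, relative to plate controls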
FLuc inh counter: firefly luciferase enzyme inhibitors, primary screen, artefact control for luciferase-based inhibitor screens, biochemical, luminescence, ATPLite; AID 1006, 2008; 10 min; Luciferin 4-monooxygenase (Photinus pyralis), P08659; 1.5% of 200,000 active; inhibition, % at 10 µM;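 active means inhibition above about 50% when tested at 10 µM, limit read from the data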
PPC-1 tox: cytotoxicity in PPC-1 cells, confirmation, cytotoxicity control for TRAIL apoptosis potentiator project, cell-based, ATP content luminescence | shares compounds with PPC-1+TRAIL kill | PPC-1 viability, ATPlite luminescence, overnight | cytotoxicity, % at 5 µM | 50% of 1,200 active;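 active means reconfirmed compounds whose average cytotoxicity reaches 50% or more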;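 further: 0% = DMSO-treated cells and 100% = wells holding medium but no cells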
Numbers without * were called inactive; ? = inconclusive; nt = not tested or not shown.

SMILES | PPC-1+TRAIL kill | Platelet DG rel | FLuc stim CS | TRAIL sens C8 | FLuc inh counter | PPC-1 tox
Cc1cccc(C)c1NC(=O)C1(C)CSCC(=O)N1Cc1cccs1 (stereo not drawn) | nt | nt | nt | 3.5 | nt | nt
CC(=O)NC(c1ccc(F)c(F)c1)c1nc(-c2ccccc2C)cs1 (stereo not drawn) | nt | nt | nt | -6.2 | nt | nt
Fc1ccc(-c2nnc(NC3=NCCCCC3)o2)cc1 | 65.6* | 63.9* | 0.1 | 75.5* | 87.0* | 63.8*
COc1ccc(OC2(C)CCN(Cc3ccccc3OC(F)F)C2)cc1 (stereo not drawn) | nt | nt | nt | 0.5 | nt | nt
COc1ccccc1Nc1nnc(SCC2CCCCO2)s1 (stereo not drawn) | 65.0* | 17.0 | 0.1 | 70.5* | 86.0* | 64.9*
CC1(C(=O)NS(=O)(=O)Cc2cccc(Cl)c2)CCN1C(=O)C/C=C/c1ccccc1 (stereo not drawn) | nt | nt | nt | 3.7 | nt | nt
Cc1ccc(-c2cc(C(=O)N3CCN(c4ccc(F)cc4)CC3)c3ccccc3n2)o1 | 33.1 | 0.5 | 0.7 | 10.8 | 29.2 | 30.3
O=C(c1ccc(-c2nc3ccccc3s2)s1)N1CCOCC1 | 88.1* | 46.0 | 0 | nt | 96.0* | 88.1*
Cc1ccc(NC(=O)/C(C#N)=C/c2cn(CC(=O)NCc3ccco3)c3ccccc23)cc1C | 46.4 | 3.0 | 1 | 41.3 | -0.8 | nt
Cc1cc(/C=C2/C(=N)N3C(=NC2=O)SN=C3S(C)(=O)=O)c(C)n1-c1ccccc1F | 67.9* | -2.9 | 0.1 | 84.9* | 93.3* | 70.1*
Cc1ccc(-c2cc(C(=O)N3CCN(c4ccccc4O)CC3)c3ccccc3n2)cc1 | nt | 2.5 | nt | 47.9 | nt | nt
CCCCN(C)S(=O)(=O)c1ccc(C(=O)N=c2sc3cc(NC(C)=O)ccc3n2C)cc1 | 16.8 | 26.4 | 1.1 | -14.0 | -6.7 | nt
Cc1cccc(Cc2cccc(C)c2O)c1O | nt | nt | nt | -14.5 | nt | nt
CCCCN1C(=O)C(NC(C)=O)c2cc(Br)ccc21 (stereo not drawn) | 0.3 | -5.5 | 1 | 10.2 | 1.0 | -13.9
CCN(CC)C(=O)C(Sc1ccccc1)c1ccccc1 (stereo not drawn) | -0.5 | 1.2 | 1.1 | -4.4 | -6.9 | 2.1
CCOC(=O)N1CCN(C(=O)CSc2nnc(-c3ccc(C)c(C)c3)o2)CC1 | 17.9 | 12.8 | 0.9 | 3.1 | 7.6 | nt
Cc1cc(OCC(=O)OCC(=O)N2CCCCC2)ccc1Cl | nt | nt | nt | 6.8 | nt | nt
Cc1ccc(NC(=O)c2cc3ccccc3o2)cc1S(=O)(=O)N(C)C | 49.5 | nt | 0.3 | 66.9* | 72.5* | 46.2
CN(C)S(=O)(=O)c1ccc(C(=O)Nc2ccc(S(=O)(=O)NC3=NCCCCC3)cc2)cc1 | -5.0 | -1.6 | 1 | -4.0 | -2.5 | -10.5
O=C(Nc1ccccc1Cl)N1C2CCC1CC(O)(c1cccnc1)C2 (stereo not drawn) | -1.9 | 0.3 | 1.1 | -7.6 | -8.7 | 9.3
Nc1cc(=O)nc2cn[nH]n12 | nt | nt | nt | 2.9 | nt | nt
CCC(=O)Nc1ccc2c(c1)nc1n2CCSC1 | 17.6 | 0.9 | 1 | -7.9 | -3.1 | nt
CC1(C(=O)NS(=O)(=O)c2ccc(C#N)cc2)CCN1C(=O)Cc1cc(F)ccc1F (stereo not drawn) | nt | nt | nt | -13.5 | nt | nt
CCOc1ccc(NC(=O)Nc2cccc(C(=O)O)c2)cc1 | 73.2* | 5.4 | 0.1 | 82.5* | 92.3* | 64.6*
CN(C)c1ccc(-c2nc3ccccc3c(=O)[nH]2)cc1 | 87.8* | ? | nt | 93.2* | nt | 87.8*
SMILES | PPC-1+TRAIL kill | Platelet DG rel | FLuc stim CS | TRAIL sens C8 | FLuc inh counter | PPC-1 tox
CN=c1scc(C)n1/N=C/c1cc(Br)c(O)c(OC)c1 | 5.8 | 6.7 | 1 | -4.3 | 2.3 | nt
Cc1ccc(Cn2ccsc2=NC(=O)CCl)cc1 | 91.5* | -2.8 | 1 | 97.8* | -2.0 | 90.8*
CC1CCCCN1C(=S)Nc1ccc(OC(F)F)cc1 (stereo not drawn) | 4.1 | -0.7 | 0.9 | -8.3 | 5.7 | nt
Clc1ccc(-n2nnc(-c3cccnc3Cl)n2)cc1Cl | 20.9 | -2.4 | 0.8 | 17.1 | 16.1 | nt
Cn1c(/C=C/c2ccccc2)nc2ccccc21 | 80.5* | 81.1* | 0.1 | 82.8* | 93.8* | 81.7*
CN(C)c1ccc(CNC(=O)C2Cc3c(-c4cccc(C(N)=O)c4)ccnc3O2)cc1 (stereo not drawn) | nt | nt | nt | 21.6 | nt | nt
CCOc1ccc(-c2cc(C(=O)N3CCN(c4ccccn4)CC3)c3ccccc3n2)cc1 | 81.3* | 20.7 | 0.1 | 89.3* | 89.7* | 82.5*
Cc1ccc(Nc2nnc(SCC3CCCCO3)s2)cc1 (stereo not drawn) | 14.3 | -5.6 | 0.9 | 8.7 | 7.3 | nt
Cc1cccc(C)c1-n1c(C)cc(/C=N\Nc2ccc([N+](=O)[O-])cn2)c1C | 22.7 | 4.3 | 1 | 7.5 | 1.5 | nt
CNC(=S)N/N=C(\C)c1ccc(N2CCOCC2)cc1 | 7.8 | -3.4 | 0.9 | 16.6 | 14.3 | 2.1
CC(C)S(=O)(=O)N1CCCC(c2cc(C(=O)Nc3ccc(F)c(Cl)c3)no2)C1 (stereo not drawn) | nt | nt | nt | 11.7 | nt | nt
O=C(Nc1ccn(CCCN2CCN(Cc3ccc(F)cc3)CC2)c(=O)n1)OCc1ccccc1 | nt | nt | nt | 11.2 | nt | nt
CCOC(=O)COc1ccc2c3c(c(=O)oc2c1C)CCC3 | 7.6 | -4.7 | 1 | 0.7 | -0.2 | 13.8
COc1ccc2nc(Nc3ccccc3OC)sc2c1 | 60.6* | 21.7 | 0.1 | 69.0* | 87.1* | 57.1*
O=C(NCc1ccccn1)C(=O)N/N=C/c1ccc2c(c1)OCO2 | 3.6 | 1.7 | 0.9 | 1.3 | 6.1 | 9.2
Nc1ccc(-c2nc3ccc(N)cc3s2)cc1 | 82.2* | 54.2* | nt | 84.2* | nt | 80.3*
COc1ccc(/C=C2/CCc3ccccc3C2=O)cc1OC | 1.7 | -4.0 | 0.7 | 15.2 | 33.2 | nt
Cc1cc(C)cc(CC(=O)N2CCC2(C)C(=O)NS(=O)(=O)c2ccccc2Cl)c1 (stereo not drawn) | nt | nt | nt | 4.3 | nt | nt
CCCn1c(NC(=O)c2ccccc2)nc2ccccc21 | 10.3 | -4.9 | 1 | 13.1 | -4.0 | 8.4
Cc1ccc(NC(=O)N2CCc3ccccc32)cc1C | 55.4* | 16.2 | 0.1 | 65.7* | 85.8* | 58.6*
COC(=O)c1ccccc1NC(=O)Cn1c(=O)oc2ccc(Cl)cc21 | 6.8 | -2.8 | 1 | -3.1 | -4.9 | 3.7
C/C(=N\NC(=O)c1ccc(Cl)cc1)c1cccnc1 | nt | 5.2 | nt | 33.2 | nt | nt
CN(C(=O)COC(=O)c1cnc(Cl)c(Cl)c1)C1CCS(=O)(=O)C1 (stereo not drawn) | 0.1 | 1.1 | 1 | 0.9 | -4.0 | nt
O=C(/C=C/c1ccc([N+](=O)[O-])cc1)NCc1ccccn1 | 21.8 | -4.4 | 1.1 | 23.1 | -6.3 | nt
CCn1c(C)cc(C(=O)COC(=O)c2cccnc2SC)c1C | nt | nt | nt | 18.8 | nt | nt
Cc1ccc(/C=C(\C#N)c2nc3ccccc3[nH]2)s1 | 51.0* | -17.6 | 0.5 | 61.0* | 46.6 | 56.9*
Cc1cc(NC(c2ccc(Cl)cc2)c2ccc3cccnc3c2O)no1 (stereo not drawn) | 39.0 | -7.7 | 1.1 | 17.6 | -9.9 | 35.5
